# Assay outcomes from PubChem.
# SMARCA2 activ: SMARCA2 function activation, primary screen; MG213 cells, MMTV-luciferase reporter, dexamethasone, overnight; activation, % at 9.1 µM; actives 1% (n = 370,000); AID 652017; in the data active means activation above about 7.8%;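 further: 0% = vehicle wells and 100% = reference activator wells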
# F508del corr: correctors of CFTR F508del function in bronchial epithelial cells. activity (quench increase), % at 7.58 µM. actives 0.36% (n = 350,000). CFBE cells, YFP halide quenching; stimulated with forskolin plus potentiator P3; % fluorescence drop versus neutral controls. AID 720511;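 active means mean added fluorescence quench of at least 8% versus neutral control, with both replicates also reaching 8%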;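 further: cells transiently co-express mutant CFTR-F508del with the halide-sensitive YFP; corrector assay measuring rescue of mutant channel to the surface after 24 h compound exposure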
# MC4R antagonist: human MC4R antagonism in cAMP assay. actives 0.48% (n = 360,000). inhibition, % at 6.5 µM. MC4R-expressing cells, MTII-stimulated cAMP, LANCE TR-FRET. P32245;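 active means inhibition above its plate's cutoff, the mean of tested wells on that plate plus 3 SD, cut at about 29% in these data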;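 further: 0% = Melanotan II alone and 100% = Melanotan II plus saturating MCL0020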
# Target sequence (P32245 whole entry, looked up): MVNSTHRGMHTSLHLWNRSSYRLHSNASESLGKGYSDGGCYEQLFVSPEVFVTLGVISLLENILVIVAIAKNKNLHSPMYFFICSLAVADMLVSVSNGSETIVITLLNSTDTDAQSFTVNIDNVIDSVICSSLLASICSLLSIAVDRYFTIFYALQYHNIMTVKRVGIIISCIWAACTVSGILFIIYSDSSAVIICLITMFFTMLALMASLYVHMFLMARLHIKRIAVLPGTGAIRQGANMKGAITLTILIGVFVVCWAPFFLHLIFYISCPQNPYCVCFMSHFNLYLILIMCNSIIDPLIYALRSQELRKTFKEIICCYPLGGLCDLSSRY
#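 Assay system: U2OS cells stably expressing human melanocortin 4 receptor (MC4R) / Dosing: 6.5 µM / Timing: compound 30 min, challenge 1 h, detection 1 h / Measured by: Eu-cAMP/anti-cAMP TR-FRET, emission 671 nm / Replicates: singlicate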
# MC4R barr agon: human MC4R agonism via beta-arrestin; P32245; U2OS MC4R beta-arrestin complementation, luminescence; percent of melanotan II response, DMSO zero; activation, % at 8.9 µM; actives 0.98% (n = 360,000);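 active means activation above a per-plate cutoff, the mean activation of sample wells on that plate plus 3 SD, cut at about 8% in these data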
# MC4R barr conf: human MC4R beta-arrestin agonism confirmation; shares compounds with MC4R barr agon; U2OS MC4R beta-arrestin recruitment, luminescence; scaled DMSO 0%, Melanotan II 100%; activation, % at 8.9 µM; actives 31% (n = 2,400); AID 602192;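 active means mean activation across replicates above the hit cutoff set in the earlier primary screen, cut at about 8% in these data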
# MOR-DOR barr ag: OPRM1-OPRD1 heterodimer agonism counter-screen. U2OS PathHunter beta-arrestin, beta-gal luminescence; percent of deltorphin B response, DMSO zero. shares compounds with MC4R barr agon. activation, % at 9.2 µM. AID 602194. actives 5.8% (n = 2,400);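 active means mean activation across replicates exceeds the hit threshold derived in the earlier primary screen, cut at about 18% in these data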;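 further: 100% = deltorphin B at 0.9 µM final and 0% = DMSO alone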
# * = called active by the depositor; · = not tested or not shown. Shown are actives, neighbours in structure and some others; about 2.1% of the full set was active somewhere.
SMILES,SMARCA2 activ,F508del corr,MC4R antagonist,MC4R barr agon,MC4R barr conf,MOR-DOR barr ag
COc1cc(C)c(/C=C(\C#N)C(=O)Nc2cccc(C)c2)cc1C(C)C,-2,0,5,13*,5,4
O=C1NC(=Nc2ccccc2)S/C1=C\c1cccnc1,-5,0,10,-1,·,·
O=C(C1CCCC1)N1[C@@H]2CNc3ccccc3[C@@H]2[C@@H]1CO,·,0,·,·,·,·
CC(C)Oc1ccc(/C=C/C(=O)NCC2COc3ccccc3O2)cc1 (configuration not stated),0,-1,4,10*,1,3
O=C(CSc1ccccc1)Nc1nnc(COc2ccc(Cl)cc2)s1,-2,·,-2,18*,3,7
Cc1ccc(-c2nc3ccccc3s2)cc1NC(=O)c1cc(-n2cnnc2)ccc1Cl,7,4,14,11*,0,3
Cc1ccc(S(=O)(=O)N(C)C[C@H]2Oc3c(NC(=O)Nc4ccc(F)cc4)cccc3C(=O)N([C@H](C)CO)C[C@@H]2C)cc1,·,-2,·,·,·,·
N#Cc1ccccc1N/C=C/C(=O)c1ccc(Cl)cc1,4,1,3,13*,3,3
C[C@H]1CN([C@@H](C)CO)S(=O)(=O)c2ccc(Br)cc2O[C@@H]1CN(C)C(=O)C1CCC1,·,-2,·,·,·,·
CC1=CC2=NC(=O)/C(=C\c3cccn3CCOc3ccc(C)c(C)c3)C(=N)N2O1,-4,·,-2,14*,-3,5
Cc1cc(Cl)c(S(=O)(=O)N2CCN(c3cccc(C)c3C)CC2)cc1OCC(N)=O,0,·,13,14*,4,6
CO[C@H]1CN(C)C(=O)c2cc(NC(=O)C3CCC3)ccc2OC[C@@H](C)N(Cc2ccncc2)C[C@@H]1C,·,0,·,·,·,·
CCOc1ncccc1C(=O)Nc1cccc(-c2nc3cccnc3s2)c1,-5,-1,-6,17*,8,3
CN(C)CC(=O)N[C@@H]1CC[C@H](CCNC(=O)C2CCCC2)O[C@@H]1CO,·,-2,·,·,·,·
C/C(=N\Nc1ccccn1)c1ccc(C#N)cc1,2,-1,-8,0,·,·
Cc1ccc2c(c1)c1c(n2CC(O)CN2CCCCCC2)CCCC1 (configuration not stated),-3,5,-4,5,·,·
COC(=O)c1cc(Nc2cc(C)c3c(O)cccc3n2)cc(C(=O)OC)c1,2,-7,12,12*,7,8
S=c1[nH]c(-c2ccc(Br)cc2)cn1CCc1ccccc1,1,-1,4,19*,-1,5
C[C@@H]1CCCCO[C@H](CN(C)S(=O)(=O)c2cn(C)cn2)[C@H](C)CN([C@@H](C)CO)C(=O)c2cc(NC(=O)Cc3ccccc3)ccc2O1,·,0,·,·,·,·
CCNC(=S)N/N=C/c1c(C)nn(-c2cccc(Cl)c2)c1Cl,-1,·,9,21*,2,9
CCCC(=NCCc1c(C)[nH]c2ccccc12)C1=C(O)CC(c2ccccc2)CC1=O (configuration not stated),-1,·,-12,-2,·,·
N#C/C(=C\c1cn(Cc2ccccc2C#N)c2ccccc12)C(=O)NCc1cccs1,2,·,·,·,·,·
Cc1cc(C)nc(SCC(=O)Nc2ncc(Cc3ccc(Cl)c(Cl)c3)s2)n1,-2,-3,2,21*,7,2
CCCN(C)C[C@@H]1OCCCC[C@@H](C)Oc2ccc(NC(=O)CCCCCC(=O)Nc3ccccc3N)cc2C(=O)N([C@H](C)CO)C[C@@H]1C,·,-1,·,·,·,·
O=C1N/C(=C/c2cccn2-c2ccc(F)cc2)C(=O)N1Cc1ccccc1,0,·,-12,10*,3,4
Cc1cc(-c2nnc(-c3cccc(C(F)(F)F)c3)o2)no1,6,0,16,-2,·,·
C[C@H](CO)N1C[C@H](C)[C@@H](CN(C)Cc2ccc(Cl)c(Cl)c2)OCc2cn(nn2)CCCC1=O,·,1,·,·,·,·
c1ccc(Cn2nnc3c(Nc4ccc5c(c4)OCO5)nc(C4CC4)nc32)cc1,-2,·,9,18*,3,5
